{
  "source": "ChEMBL document CHEMBL3227952",
  "about": "“Potential organ- or tumor-imaging agents. 18. Radioiodinated diamines and bisquaternaries” (J Med Chem, 1979)",
  "conditions_in_all_cases": "in vivo",
  "key": {"Adrenal [1]": {"test_system": "Adrenal", "experiment": "Drug uptake in Sprague-Dawley rat adrenal at 6.3 uCi, iv after 0.5 hrs by liquid scintillation counting", "format": "ADME, organism-based, Adrenal gland", "method_in_brief": "(§1)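 Adult male Sprague-Dawley rats (200–420 g) got ¹⁴C-labelled bisquaternary (20.9 µCi/mg) in saline, 0.1 mL, by tail vein under ether anesthesia. Five rats per time point were exsanguinated under ether. Organs were excised, rinsed, blotted and weighed. Duplicate samples underwent liquid scintillation counting, with quench corrected by the external standard-channels ratio. Results are % administered dose/g, mean ± SEM.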"}, "Brain [2]": {"test_system": "Brain", "experiment": "Drug uptake in Sprague-Dawley rat brain at 6.3 uCi, iv after 0.5 hrs by liquid scintillation counting", "format": "ADME, organism-based", "method_in_brief": "as §1"}, "[3]": {"experiment": "Drug uptake in Sprague-Dawley rat diaphragm at 6.3 uCi, iv after 0.5 hrs by liquid scintillation counting", "format": "ADME, organism-based", "method_in_brief": "as §1"}, "Heart [4]": {"test_system": "Heart", "experiment": "Drug uptake in Sprague-Dawley rat heart at 6.3 uCi, iv after 0.5 hrs by liquid scintillation counting", "format": "ADME, organism-based", "method_in_brief": "as §1"}, "[5]": {"experiment": "Drug uptake in Sprague-Dawley rat intervertebral disk at 6.3 uCi, iv after 0.5 hrs by liquid scintillation counting", "format": "ADME, organism-based", "method_in_brief": "as §1"}, "Kidney [6]": {"test_system": "Kidney", "experiment": "Drug uptake in Sprague-Dawley rat kidney at 6.3 uCi, iv after 0.5 hrs by liquid scintillation counting", "format": "ADME, organism-based", "method_in_brief": "as §1"}, "Liver [7]": {"test_system": "Liver", "experiment": "Drug uptake in Sprague-Dawley rat liver at 6.3 uCi, iv after 0.5 hrs by liquid scintillation counting", "format": "ADME, organism-based", "method_in_brief": "as §1"}, "Lung [8]": {"test_system": "Lung", "experiment": "Drug uptake in Sprague-Dawley rat lung at 6.3 uCi, iv after 0.5 hrs by liquid scintillation counting", "format": "ADME, organism-based", "method_in_brief": "as §1"}, "[9]": {"experiment": "Drug uptake in Sprague-Dawley rat meninges at 6.3 uCi, iv after 0.5 hrs by liquid scintillation counting", "format": "ADME, organism-based", "method_in_brief": "as §1"}, "Pancreas [10]": {"test_system": "Pancreas", "experiment": "Drug uptake in Sprague-Dawley rat pancreas at 6.3 uCi, iv after 0.5 hrs by liquid scintillation counting", "format": "ADME, organism-based", "method_in_brief": "as §1"}, "Spleen [11]": {"test_system": "Spleen", "experiment": "Drug uptake in Sprague-Dawley rat spleen at 6.3 uCi, iv after 0.5 hrs by liquid scintillation counting", "format": "ADME, organism-based", "method_in_brief": "(§2)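 [¹⁴C]Hexamethonium diiodide in saline (15 mg/5.0 mL), 20.9 μCi/mg, 0.1 mL injected into the tail vein of ether-anesthetized adult male Sprague-Dawley rats (200–420 g). At 0.5 or 2 h rats were exsanguinated under ether and organs excised, rinsed, blotted and weighed. Duplicate samples were counted by liquid scintillation, with quench corrected by external standard-channels ratio. Results are % administered dose/g, mean ± SEM, five rats.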"}, "Testes [12]": {"test_system": "Testes", "experiment": "Drug uptake in Sprague-Dawley rat testes at 6.3 uCi, iv after 0.5 hrs by liquid scintillation counting", "format": "ADME, organism-based, Testis", "method_in_brief": "as §2"}, "Thyroid gland [13]": {"test_system": "Thyroid gland", "experiment": "Drug uptake in Sprague-Dawley rat thyroid at 6.3 uCi, iv after 0.5 hrs by liquid scintillation counting", "format": "ADME, organism-based", "method_in_brief": "as §2"}, "[14]": {"experiment": "Drug uptake in Sprague-Dawley rat trachea at 6.3 uCi, iv after 0.5 hrs by liquid scintillation counting", "format": "ADME, organism-based", "method_in_brief": "as §2"}, "Blood [15]": {"test_system": "Blood", "experiment": "Drug uptake in Sprague-Dawley rat blood at 6.3 uCi, iv after 0.5 hrs by liquid scintillation counting", "format": "ADME, organism-based", "method_in_brief": "as §1"}, "Adrenal [16]": {"test_system": "Adrenal", "experiment": "Drug uptake in Sprague-Dawley rat adrenal at 6.3 uCi, iv after 2 hrs by liquid scintillation counting", "format": "ADME, organism-based, Adrenal gland", "method_in_brief": "as §1"}, "Brain [17]": {"test_system": "Brain", "experiment": "Drug uptake in Sprague-Dawley rat brain at 6.3 uCi, iv after 2 hrs by liquid scintillation counting", "format": "ADME, organism-based", "method_in_brief": "as §1"}, "[18]": {"experiment": "Drug uptake in Sprague-Dawley rat diaphragm at 6.3 uCi, iv after 2 hrs by liquid scintillation counting", "format": "ADME, organism-based", "method_in_brief": "as §1"}, "Heart [19]": {"test_system": "Heart", "experiment": "Drug uptake in Sprague-Dawley rat heart at 6.3 uCi, iv after 2 hrs by liquid scintillation counting", "format": "ADME, organism-based", "method_in_brief": "as §1"}, "[20]": {"experiment": "Drug uptake in Sprague-Dawley rat intervertebral disk at 6.3 uCi, iv after 2 hrs by liquid scintillation counting", "format": "ADME, organism-based", "method_in_brief": "as §1"}, "Kidney [21]": {"test_system": "Kidney", "experiment": "Drug uptake in Sprague-Dawley rat kidney at 6.3 uCi, iv after 2 hrs by liquid scintillation counting", "format": "ADME, organism-based", "method_in_brief": "as §1"}, "Liver [22]": {"test_system": "Liver", "experiment": "Drug uptake in Sprague-Dawley rat liver at 6.3 uCi, iv after 2 hrs by liquid scintillation counting", "format": "ADME, organism-based", "method_in_brief": "as §1"}, "Lung [23]": {"test_system": "Lung", "experiment": "Drug uptake in Sprague-Dawley rat lung at 6.3 uCi, iv after 2 hrs by liquid scintillation counting", "format": "ADME, organism-based", "method_in_brief": "as §1"}, "[24]": {"experiment": "Drug uptake in Sprague-Dawley rat meninges at 6.3 uCi, iv after 2 hrs by liquid scintillation counting", "format": "ADME, organism-based", "method_in_brief": "as §1"}, "Pancreas [25]": {"test_system": "Pancreas", "experiment": "Drug uptake in Sprague-Dawley rat pancreas at 6.3 uCi, iv after 2 hrs by liquid scintillation counting", "format": "ADME, organism-based", "method_in_brief": "as §1"}, "Spleen [26]": {"test_system": "Spleen", "experiment": "Drug uptake in Sprague-Dawley rat spleen at 6.3 uCi, iv after 2 hrs by liquid scintillation counting", "format": "ADME, organism-based", "method_in_brief": "as §2"}, "Testes [27]": {"test_system": "Testes", "experiment": "Drug uptake in Sprague-Dawley rat testes at 6.3 uCi, iv after 2 hrs by liquid scintillation counting", "format": "ADME, organism-based, Testis", "method_in_brief": "as §2"}, "Thyroid gland [28]": {"test_system": "Thyroid gland", "experiment": "Drug uptake in Sprague-Dawley rat thyroid at 6.3 uCi, iv after 2 hrs by liquid scintillation counting", "format": "ADME, organism-based", "method_in_brief": "as §2"}, "[29]": {"experiment": "Drug uptake in Sprague-Dawley rat trachea at 6.3 uCi, iv after 2 hrs by liquid scintillation counting", "format": "ADME, organism-based", "method_in_brief": "as §2"}, "Blood [30]": {"test_system": "Blood", "experiment": "Drug uptake in Sprague-Dawley rat blood at 6.3 uCi, iv after 2 hrs by liquid scintillation counting", "format": "ADME, organism-based", "method_in_brief": "as §1"}},
  "data": [
    {"compound": "C[N+](C)([14CH3])CCCCCC[N+](C)(C)[14CH3].[I-].[I-]", "values": [
      {"measurement": "Drug uptake", "setting": "Adrenal [1]", "result": 0.104, "unit": "% ID/g"},
      {"measurement": "Drug uptake", "setting": "Brain [2]", "result": 0.018, "unit": "% ID/g"},
      {"measurement": "Drug uptake", "setting": "[3]", "result": 0.094, "unit": "% ID/g"},
      {"measurement": "Drug uptake", "setting": "Heart [4]", "result": 0.145, "unit": "% ID/g"},
      {"measurement": "Drug uptake", "setting": "[5]", "result": 1.094, "unit": "% ID/g"},
      {"measurement": "Drug uptake", "setting": "Kidney [6]", "result": 2.616, "unit": "% ID/g"},
      {"measurement": "Drug uptake", "setting": "Liver [7]", "result": 0.112, "unit": "% ID/g"},
      {"measurement": "Drug uptake", "setting": "Lung [8]", "result": 0.377, "unit": "% ID/g"},
      {"measurement": "Drug uptake", "setting": "[9]", "result": 0.301, "unit": "% ID/g"},
      {"measurement": "Drug uptake", "setting": "Pancreas [10]", "result": 0.079, "unit": "% ID/g"},
      {"measurement": "Drug uptake", "setting": "Spleen [11]", "result": 0.123, "unit": "% ID/g"},
      {"measurement": "Drug uptake", "setting": "Testes [12]", "result": 0.097, "unit": "% ID/g"},
      {"measurement": "Drug uptake", "setting": "Thyroid gland [13]", "result": 0.206, "unit": "% ID/g"},
      {"measurement": "Drug uptake", "setting": "[14]", "result": 1.35, "unit": "% ID/g"},
      {"measurement": "Drug uptake", "setting": "Blood [15]", "result": 0.31, "unit": "% ID/g"},
      {"measurement": "Drug uptake", "setting": "Adrenal [16]", "result": 0.043, "unit": "% ID/g"},
      {"measurement": "Drug uptake", "setting": "Brain [17]", "result": 0.018, "unit": "% ID/g"},
      {"measurement": "Drug uptake", "setting": "[18]", "result": 0.014, "unit": "% ID/g"},
      {"measurement": "Drug uptake", "setting": "Heart [19]", "result": 0.018, "unit": "% ID/g"},
      {"measurement": "Drug uptake", "setting": "[20]", "result": 0.144, "unit": "% ID/g"},
      {"measurement": "Drug uptake", "setting": "Kidney [21]", "result": 1.384, "unit": "% ID/g"},
      {"measurement": "Drug uptake", "setting": "Liver [22]", "result": 0.049, "unit": "% ID/g"},
      {"measurement": "Drug uptake", "setting": "Lung [23]", "result": 0.137, "unit": "% ID/g"},
      {"measurement": "Drug uptake", "setting": "[24]", "result": 0.413, "unit": "% ID/g"},
      {"measurement": "Drug uptake", "setting": "Pancreas [25]", "result": 0.016, "unit": "% ID/g"},
      {"measurement": "Drug uptake", "setting": "Spleen [26]", "result": 0.051, "unit": "% ID/g"},
      {"measurement": "Drug uptake", "setting": "Testes [27]", "result": 0.022, "unit": "% ID/g"},
      {"measurement": "Drug uptake", "setting": "Thyroid gland [28]", "result": 0.047, "unit": "% ID/g"},
      {"measurement": "Drug uptake", "setting": "[29]", "result": 0.127, "unit": "% ID/g"},
      {"measurement": "Drug uptake", "setting": "Blood [30]", "result": 0.02, "unit": "% ID/g"}
    ]}
  ]
}
